Laboratory results from ChEMBL document CHEMBL4138126, “Synthesis, antiproliferative, anti-tubulin activity, and docking study of new 1,2,4-triazoles as potential combretastatin analogues” (Eur J Med Chem, 2017).

Assays:
Type in all cases: functional
NCI-H23 = assay: Growth inhibition of human NCI-H23 cells assessed as cell growth at 10 uM after 48 hrs by sulforhodamine B assay; conditions: NCI-H23, 48 h, read-out: Activity
In short: (§1)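 NCI 60-cell-line panel screen (nine cancer types). Compounds added at single concentration 10^-5 M, cultures incubated 48 h; growth inhibition percentages reported.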

BT-549 = assay: Growth inhibition of human BT549 cells assessed as cell growth at 10 uM after 48 hrs by sulforhodamine B assay; conditions: BT-549, 48 h, read-out: Activity; in short: as §1
SNB-75 = assay: Growth inhibition of human SNB75 cells assessed as cell growth at 10 uM after 48 hrs by sulforhodamine B assay; conditions: SNB-75, 48 h, read-out: Activity
In short: (§2)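 NCI 60-cell-line panel from nine tumour types (leukaemia, lung, colon, CNS, melanoma, ovarian, renal, prostate, breast). Each compound was added at one single concentration, and cultures were incubated for 48 h. Results are reported as percent growth inhibition.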

OVCAR-5 = assay: Growth inhibition of human OVCAR5 cells assessed as cell growth at 10 uM after 48 hrs by sulforhodamine B assay; conditions: OVCAR-5, 48 h, read-out: Activity; in short: as §1
NCI/ADR-RES = assay: Growth inhibition of human NCI-ADR-RES cells assessed as cell growth at 10 uM after 48 hrs by sulforhodamine B assay; conditions: read-out: Activity; in short: as §1
M14 = assay: Growth inhibition of human M14 cells assessed as cell growth at 10 uM after 48 hrs by sulforhodamine B assay; conditions: M14, 48 h, read-out: Activity; in short: as §1
Hs-578T = assay: Growth inhibition of human Hs 578T cells assessed as cell growth at 10 uM after 48 hrs by sulforhodamine B assay; conditions: read-out: Activity; in short: as §1
HL-60(TB) = assay: Growth inhibition of human HL-60(TB) cells assessed as cell growth at 10 uM after 48 hrs by sulforhodamine B assay; conditions: HL-60, 48 h, read-out: Activity
In short: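 Screened by the NCI in its 60-cell-line panel covering nine cancer types, including leukemia. Compounds were added at a single concentration, and the cultures were incubated for 48 h. Results are reported as percent growth inhibition.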

SF-295 = assay: Growth inhibition of human SF295 cells assessed as cell growth at 10 uM after 48 hrs by sulforhodamine B assay; conditions: SF-295, 48 h, read-out: Activity; in short: as §1
IGROV-1 = assay: Growth inhibition of human IGROV1 cells assessed as cell growth at 10 uM after 48 hrs by sulforhodamine B assay; conditions: IGROV-1, 48 h, read-out: Activity; in short: as §1
NCI-H522 = assay: Growth inhibition of human NCI-H522 cells assessed as cell growth at 10 uM after 48 hrs by sulforhodamine B assay; conditions: NCI-H522, 48 h, read-out: Activity; in short: as §1
SF-539 = assay: Growth inhibition of human SF539 cells assessed as cell growth at 10 uM after 48 hrs by sulforhodamine B assay; conditions: SF-539, 48 h, read-out: Activity; in short: as §1
NCI-H460 = assay: Growth inhibition of human NCI-H460 cells assessed as cell growth at 10 uM after 48 hrs by sulforhodamine B assay; conditions: NCI-H460, 48 h, read-out: Activity; in short: as §1
MDA-MB-231 = assay: Growth inhibition of human MDA-MB-231 cells assessed as cell growth at 10 uM after 48 hrs by sulforhodamine B assay; conditions: MDA-MB-231, 48 h, read-out: Activity; in short: as §1
SR = assay: Growth inhibition of human SR cells assessed as cell growth at 10 uM after 48 hrs by sulforhodamine B assay; conditions: read-out: Activity; in short: as §2
SK-MEL-2 = assay: Growth inhibition of human SK-MEL-2 cells assessed as cell growth at 10 uM after 48 hrs by sulforhodamine B assay; conditions: SK-MEL-2, 48 h, read-out: Activity; in short: as §1
A549 = assay: Growth inhibition of human A549/ATCC cells assessed as cell growth at 10 uM after 48 hrs by sulforhodamine B assay; conditions: A549, 48 h, read-out: Activity; in short: as §1
T47D = assay: Growth inhibition of human T47D cells assessed as cell growth at 10 uM after 48 hrs by sulforhodamine B assay; conditions: read-out: Activity; in short: as §2
SK-OV-3 = assay: Growth inhibition of human SKOV3 cells assessed as cell growth at 10 uM after 48 hrs by sulforhodamine B assay; conditions: SK-OV-3, 48 h, read-out: Activity; in short: as §1
COLO 205 = assay: Growth inhibition of human COLO205 cells assessed as cell growth at 10 uM after 48 hrs by sulforhodamine B assay; conditions: COLO 205, 48 h, read-out: Activity; in short: as §1
PC-3 = assay: Growth inhibition of human PC3 cells assessed as cell growth at 10 uM after 48 hrs by sulforhodamine B assay; conditions: PC-3, 48 h, read-out: Activity; in short: as §1
OVCAR-8 = assay: Growth inhibition of human OVCAR8 cells assessed as cell growth at 10 uM after 48 hrs by sulforhodamine B assay; conditions: OVCAR-8, 48 h, read-out: Activity; in short: as §1
MDA-MB-435 = assay: Growth inhibition of human MDA-MB-435 cells assessed as cell growth at 10 uM after 48 hrs by sulforhodamine B assay; conditions: MDA-MB-435, 48 h, read-out: Activity; in short: as §1
786-0 = assay: Growth inhibition of human 786-0 cells assessed as cell growth at 10 uM after 48 hrs by sulforhodamine B assay; conditions: 786-0, 48 h, read-out: Activity; in short: as §1
UO-31 = assay: Growth inhibition of human UO31 cells assessed as cell growth at 10 uM after 48 hrs by sulforhodamine B assay; conditions: UO-31, 48 h, read-out: Activity; in short: as §2
OVCAR-4 = assay: Growth inhibition of human OVCAR4 cells assessed as cell growth at 10 uM after 48 hrs by sulforhodamine B assay; conditions: OVCAR-4, 48 h, read-out: Activity; in short: as §1
MCF7 = assay: Growth inhibition of human MCF7 cells assessed as cell growth at 10 uM after 48 hrs by sulforhodamine B assay; conditions: MCF7, 48 h, read-out: Activity; in short: as §1
HOP-62 = assay: Growth inhibition of human HOP62 cells assessed as cell growth at 10 uM after 48 hrs by sulforhodamine B assay; conditions: HOP-62, 48 h, read-out: Activity; in short: as §1
HCT-116 = assay: Growth inhibition of human HCT116 cells assessed as cell growth at 10 uM after 48 hrs by sulforhodamine B assay; conditions: HCT-116, 48 h, read-out: Activity; in short: as §1
A498 = assay: Growth inhibition of human A498 cells assessed as cell growth at 10 uM after 48 hrs by sulforhodamine B assay; conditions: A498, 48 h, read-out: Activity; in short: as §1
HOP-92 = assay: Growth inhibition of human HOP92 cells assessed as cell growth at 10 uM after 48 hrs by sulforhodamine B assay; conditions: HOP-92, 48 h, read-out: Activity; in short: as §1
SW-620 = assay: Growth inhibition of human SW620 cells assessed as cell growth at 10 uM after 48 hrs by sulforhodamine B assay; conditions: SW-620, 48 h, read-out: Activity; in short: as §2
TK-10 = assay: Growth inhibition of human TK10 cells assessed as cell growth at 10 uM after 48 hrs by sulforhodamine B assay; conditions: TK-10, 48 h, read-out: Activity; in short: as §2

Row | Compound | growth at 10 µM (NCI-H23) | growth at 10 µM (BT-549) | growth at 10 µM (SNB-75) | growth at 10 µM (OVCAR-5) | growth at 10 µM (NCI/ADR-RES) | growth at 10 µM (M14) | growth at 10 µM (Hs-578T) | growth at 10 µM (HL-60(TB)) | growth at 10 µM (SF-295) | growth at 10 µM (IGROV-1) | growth at 10 µM (NCI-H522) | growth at 10 µM (SF-539) | growth at 10 µM (NCI-H460) | growth at 10 µM (MDA-MB-231) | growth at 10 µM (SR) | growth at 10 µM (SK-MEL-2) | growth at 10 µM (A549) | growth at 10 µM (T47D) | growth at 10 µM (SK-OV-3) | growth at 10 µM (COLO 205) | further results
1 | CCOc1ccc(-n2nc(C(=O)NCc3cc(F)cc(F)c3)nc2-c2cc(OC)c(OC)c(OC)c2)cc1 | 81.8% | 68.7% | 43.4% | 85% | 61.7% | 65.2% | 75.7% | 61.4% | 65.2% | 62.5% | 50.9% | 70.7% | 66.1% | 43.1% | 64% | 65.5% | 57% | 44.1% | 76% | 65% | growth at 10 µM (PC-3): 40.2%; growth at 10 µM (OVCAR-8): 75%; growth at 10 µM (MDA-MB-435): 67%; growth at 10 µM (786-0): 65.9%; growth at 10 µM (UO-31): 25.8%; growth at 10 µM (OVCAR-4): 65.8%; growth at 10 µM (MCF7): 44.3%; growth at 10 µM (HOP-62): 75.2%; growth at 10 µM (HCT-116): 49.7%; growth at 10 µM (A498): 64.4%; growth at 10 µM (HOP-92): 61.1%; growth at 10 µM (SW-620): 91.4%; growth at 10 µM (TK-10): 79.9%
2 | CCOc1ccc(-n2nc(C(=O)Nc3ccc(OC)c(O)c3)nc2-c2cc(OC)c(OC)c(OC)c2)cc1 | 86.1% | 103% | 71.2% | 102% | 86.4% | 103% | 86.8% | 94.3% | 108% | 95.2% | 70.3% | 96.2% | 97.6% | 65.8% | 68.5% | 96% | 94% | 88.8% | 112% | 109% | growth at 10 µM (PC-3): 72%; growth at 10 µM (OVCAR-8): 78.7%; growth at 10 µM (MDA-MB-435): 95%; growth at 10 µM (786-0): 94.5%; growth at 10 µM (UO-31): 56%; growth at 10 µM (OVCAR-4): 99.8%; growth at 10 µM (MCF7): 90.9%; growth at 10 µM (HOP-62): 99.3%; growth at 10 µM (HCT-116): 96.7%; growth at 10 µM (A498): 111%; growth at 10 µM (HOP-92): 68.1%; growth at 10 µM (SW-620): 104%; growth at 10 µM (TK-10): 107%
3 | CCOc1ccc(-n2nc(C(=O)Nc3ccc(F)c(F)c3)nc2-c2cc(OC)c(OC)c(OC)c2)cc1 | 77.3% | 65.5% | 74.4% | 101% | 67.5% | 70.2% | 48.1% | 89% | 60.5% | 81.3% | 61.1% | 96.6% | 77.9% | 63.1% | 64% | 78.4% | 62% | 41.7% | 85.2% | 63.7% | growth at 10 µM (PC-3): 47.1%; growth at 10 µM (OVCAR-8): 42.2%; growth at 10 µM (MDA-MB-435): 70.3%; growth at 10 µM (786-0): 85%; growth at 10 µM (UO-31): 42.6%; growth at 10 µM (OVCAR-4): 66.1%; growth at 10 µM (MCF7): 78.8%; growth at 10 µM (HOP-62): 89.1%; growth at 10 µM (HCT-116): 51.2%; growth at 10 µM (A498): 68.9%; growth at 10 µM (HOP-92): 67%; growth at 10 µM (SW-620): 89.9%; growth at 10 µM (TK-10): 87.4%
4 | CCOc1ccc(-n2nc(C(=O)Nc3cc(F)cc(F)c3)nc2-c2cc(OC)c(OC)c(OC)c2)cc1 | 84% | 101% | 58% | 98.8% | 81.7% | 98% | 75.5% | 96.1% | 84.6% | 85.1% | 61.6% | 82.4% | 94.7% | 64.3% | 61.8% | 92.9% | 73.8% | 55.9% | 93% | 89.9% | growth at 10 µM (PC-3): 69.9%; growth at 10 µM (OVCAR-8): 84.6%; growth at 10 µM (MDA-MB-435): 91%; growth at 10 µM (786-0): 82.1%; growth at 10 µM (UO-31): 53.5%; growth at 10 µM (OVCAR-4): 84.8%; growth at 10 µM (MCF7): 79%; growth at 10 µM (HOP-62): 95%; growth at 10 µM (HCT-116): 95.2%; growth at 10 µM (A498): 56%; growth at 10 µM (HOP-92): 67.8%; growth at 10 µM (SW-620): 99.3%; growth at 10 µM (TK-10): 96.9%
